In test [1] the target is Small conductance calcium-activated potassium channel (Rattus norvegicus) (UniProt P70604+P70606+P70605). Description: Displacement of [125I]apamin from calcium-activated potassium (SK) channels of rat cortex at 10 uM. In short, it runs like this: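 Rat cortical synaptosomes (0.2 mg protein/mL) in 10 mM Tris-HCl pH 7.5 with 5.4 mM KCl and 0.1% BSA. Incubated 1 h at 0 °C with about 10 pM 125I-apamin and 10 μM drug. Filtered on polyethylenimine-coated GF/C filters, washed twice, counted by scintillation. Nonspecific binding defined with 0.1 μM unlabeled apamin; filter binding without synaptosomes subtracted.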
In general terms: In a radioligand displacement assay an active substance lowers the binding of a labelled ligand.

Test [2] concerns the target Small conductance calcium-activated potassium channel (Rattus norvegicus, UniProt P70604+P70606+P70605). Description: Inhibition of [125I]apamin binding to calcium-activated potassium (SK) channel of rat cortex. In short, it runs like this:
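Cortical synaptosomes (0.2 mg protein/mL), Tris-HCl 10 mM pH 7.5 buffer with 5.4 mM KCl and 0.1% BSA. 1 h at 0 °C with ±10 pM 125I-apamin and nine drug concentrations (10-4–10-7 M); run for drugs displacing at least 20% at 10 μM. Polyethylenimine-coated GF/C filtration, scintillation counting. Nonspecific binding with 0.1 μM apamin; curve-fitted.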

By IC50 is commonly meant the midpoint of a concentration-inhibition curve. By Ki is commonly meant the equilibrium dissociation constant of an inhibitor or competing ligand from its target. In the case of `COc1ccc(CC2c3c(cccc3C(C)C)CC[N+]2(C)C)cc1OC.[I-]` (stereo not given), in test [1], the Displacement is 55%. In test [2], the IC50 is 8.6 µM and the inhibitory constant (Ki) was found to be 1.6 µM.

As to `COc1ccc(CC2c3cccc(Cl)c3CCN2C)cc1OC` (stereo not given), in test [1], the Displacement was 8%.

In the case of `COc1ccc(CC2c3c(Br)cccc3CCN2C)cc1OC` (stereo not given), the Displacement in test [1] was 10%.

`CCc1cccc2c1C(Cc1ccc(OC)c(OC)c1)[N+](C)(C)CC2.[I-]` (stereo not given): the Displacement in test [1] worked out at 44%. In test [2], the IC50 was determined as 13.6 µM and the Ki was determined as 2.6 µM.

For `COc1ccc(CC2c3sc(C)cc3CC[N+]2(C)C)cc1OC` (stereo not given), the Displacement in test [1] was determined as 18%.

On to `COc1ccc(CC2c3cccc(Br)c3CCN2C)cc1OC` (stereo not given), for which, in test [1], the Displacement stood at 1%.

As to `COc1ccc(CC2c3c(Cl)cccc3CC[N+]2(C)C)cc1OC.[I-]` (stereo not given), in test [1], the Displacement was found to be 23%. Besides, in test [2], the 50% inhibitory concentration (IC50) stood at 50 µM and the inhibition constant (Ki) was 9.3 µM.

Turning to `COc1ccc(CC2c3c(cccc3OC)CCN2C)cc1OC` (stereo not given), the Displacement in test [1] stood at 1%.

`COc1ccc(CC2c3sc(C)cc3CCN2C)cc1OC` (stereo not given): the Displacement in test [1] came out at 1%.

On to `COc1ccc(CC2c3cccc(Cl)c3CC[N+]2(C)C)cc1OC` (stereo not given), for which the Displacement in test [1] is 27%. Also, in test [2], the IC50 came to 39.6 µM and the Ki was found to be 7.6 µM.

`COc1ccc(CC2c3c(cccc3C(C)C)CCN2C)cc1OC` (stereo not given): in test [1], the Displacement turned out to be 10%.

On to `COc1ccc(C[C@H]2c3cc(OC)c(OC)cc3CC[N+]2(C)C)cc1OC.[I-]` [LAUDANOSINE METHIODIDE], for which the Displacement in test [1] stood at 57%. Moreover, in test [2], the 50% inhibitory concentration (IC50) amounted to 8.7 µM and the Ki worked out at 1.6 µM.

`COc1ccc(CC2c3c(Cl)cccc3CCN2C)cc1OC` (stereo not given): the Displacement in test [1] stood at 5%.

With `COc1ccc(CC2c3c(C)cccc3CCN2C)cc1OC` (stereo not given), in test [1], the Displacement stood at 10%.

On to `COc1ccc(CC2c3c(Br)cccc3CC[N+]2(C)C)cc1OC.[I-]` (stereo not given), for which the Displacement in test [1] was found to be 26%. Besides, in test [2], the half-maximal inhibitory concentration (IC50) worked out at 35.2 µM and the inhibitory constant (Ki) came out at 6.8 µM.

`COc1ccc(CC2c3c(cccc3OC)CC[N+]2(C)C)cc1OC` (stereo not given): the Displacement in test [1] turned out to be 9%.

For the molecule `COc1ccc(CC2c3sccc3CC[N+]2(C)C)cc1OC` (stereo not given), in test [1], the Displacement is 15%.

On to `COc1ccc(CC2c3cccc(Br)c3CC[N+]2(C)C)cc1OC` (stereo not given), for which the Displacement in test [1] came out at 29%. Besides, in test [2], the IC50 is 25.4 µM and the inhibition constant Ki worked out at 4.9 µM.

With `COc1ccc2c(c1OC)C(=O)OC2C1c2c(cc3c(c2OC)OCO3)CC[N+]1(C)C.[I-]` (stereo not given), in test [1], the Displacement was 27%. For the same molecule, in test [2], the IC50 amounted to 14.1 µM and the Ki amounted to 3.6 µM.

Turning to `COc1ccc(CC2c3sccc3CCN2C)cc1OC` (stereo not given), the Displacement in test [1] was determined as 2%.

With `CCc1cccc2c1C(Cc1ccc(OC)c(OC)c1)N(C)CC2` (stereo not given), the Displacement in test [1] was determined as 2%.

For `COc1ccc(CC2c3c(C)cccc3CC[N+]2(C)C)cc1OC.[I-]` (stereo not given), in test [1], the Displacement is 24%. Moreover, in test [2], the 50% inhibitory concentration (IC50) was 28.4 µM and the inhibition constant Ki was determined as 5.5 µM.

(Values after ChEMBL document CHEMBL1140341, “Synthesis and radioligand binding studies of C-5- and C-8-substituted 1-(3,4-dimethoxybenzyl)-2,2-dimethyl-1,2,3,4-tetrahydroisoquinoliniums as SK channel blockers related to N-methyl-laudanosine and N-methyl-noscapine” (J Med Chem, 2005).)
